A short description of assay [1]: Binding affinity to Escherichia coli ThrRS by coupled spectrophotometry. Summed up: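 Coupled spectrophotometric assay following pyrophosphate released during ATP-dependent adenylation, read out through MESG with inorganic pyrophosphatase and purine nucleoside phosphorylase. Buffer was 60 mM Tris pH 7.6, 10 mM MgCl₂, 20 mM KCl, 0.5 mM DTT, 2% DMSO, with 4 mM ATP, 200 mM L-serine as surrogate substrate and 5 nM enzyme.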

For assay [2], the target named is T1, Threonine--tRNA ligase (Yersinia pestis, UniProt Q8ZDW5).
T1 sequence (Q8ZDW5 whole entry): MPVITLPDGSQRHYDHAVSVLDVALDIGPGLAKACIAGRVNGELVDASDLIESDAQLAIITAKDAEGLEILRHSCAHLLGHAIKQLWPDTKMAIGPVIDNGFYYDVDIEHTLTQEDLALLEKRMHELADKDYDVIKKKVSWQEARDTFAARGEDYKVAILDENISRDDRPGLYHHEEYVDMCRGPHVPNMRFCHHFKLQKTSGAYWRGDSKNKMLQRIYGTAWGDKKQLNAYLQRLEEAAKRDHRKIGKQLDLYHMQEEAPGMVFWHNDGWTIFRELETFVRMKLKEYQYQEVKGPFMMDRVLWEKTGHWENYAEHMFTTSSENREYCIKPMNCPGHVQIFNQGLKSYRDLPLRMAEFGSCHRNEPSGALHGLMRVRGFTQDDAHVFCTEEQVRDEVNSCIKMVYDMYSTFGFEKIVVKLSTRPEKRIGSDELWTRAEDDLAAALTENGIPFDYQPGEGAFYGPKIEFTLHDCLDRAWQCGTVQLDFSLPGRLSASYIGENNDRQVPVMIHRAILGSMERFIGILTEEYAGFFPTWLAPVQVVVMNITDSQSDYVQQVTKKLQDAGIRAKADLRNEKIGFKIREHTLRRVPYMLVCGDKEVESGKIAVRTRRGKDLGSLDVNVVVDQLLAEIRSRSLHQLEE
Put plainly: Binding affinity to Yersinia pestis ThrRS by coupled spectrophotometry. In short, it runs like this:
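Coupled spectrophotometric (MESG) readout of pyrophosphate release during adenylation; L-serine 200 mM as surrogate substrate, 4 mM ATP, 5 nM enzyme, Tris pH 7.6, MgCl₂, KCl, DTT, 2% DMSO. Inhibitor 16-point 2-fold series, 50 μM–1.5 nM, normalised to no-inhibitor and no-enzyme controls. IC50 from 4-parameter fit; Ki by bisubstrate Cheng–Prusoff.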

Assay [3] deals with Burkholderia thailandensis. Put plainly: Antimicrobial activity against wild type Burkholderia thailandensis E264 measured after overnight incubation by alamarBlue assay. The assay is classed as functional. For orientation: Alamar Blue is a resazurin reagent that responds to reducing activity.
The subject of assay [4] is Escherichia coli. Kind of assay: Antimicrobial activity against Escherichia coli BW25113 expressing TolC Leu13-Ala480 deletion mutant measured after overnight incubation by alamarBlue assay. It is filed as functional.
Assay [5] can be described thus: Binding affinity to Burkholderia thailandensis ThrRS by coupled spectrophotometry.
In assay [6] the test system is Escherichia coli. Kind of assay: Antimicrobial activity against Escherichia coli BAS849 expressing Imp Thr332-Tyr354 deletion mutant measured after overnight incubation by alamarBlue assay. The assay is classed as functional.
Assay [7] deals with Haemophilus influenzae. Put plainly: Antimicrobial activity against wild type Haemophilus influenzae ATCC 31517 measured after overnight incubation by alamarBlue assay. The assay is classed as functional. In short, it runs like this: (§1)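 Broth microdilution per CLSI; DMSO stocks at 6.4 mg/mL, serially diluted and added 1:50 to inoculated medium for final 0.063–128 μg/mL. Inoculum about 5 × 10⁵ CFU/mL, checked by plating. Overnight at 37 °C; H. influenzae grown in Haemophilus test medium broth with 5% CO₂. alamarBlue added for 1 h; MIC read as the lowest concentration with no visible color change.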

For assay [8], the system named is Escherichia coli. Kind of assay: Antimicrobial activity against wild type Escherichia coli ATCC 25922 measured after overnight incubation by alamarBlue assay. The assay is classed as functional. Summed up:
as §1

The test system of assay [9] is Burkholderia thailandensis. Put plainly: Antimicrobial activity against isogenic amrAB-oprA/bpeAB-oprB double knockout Burkholderia thailandensis E264 measured after overnight incubation by alamarBlue assay. The assay is classed as functional.
In assay [10] the target is T2, Threonine--tRNA ligase 1, cytoplasmic (Homo sapiens, UniProt P26639).
T2 sequence (P26639 whole entry): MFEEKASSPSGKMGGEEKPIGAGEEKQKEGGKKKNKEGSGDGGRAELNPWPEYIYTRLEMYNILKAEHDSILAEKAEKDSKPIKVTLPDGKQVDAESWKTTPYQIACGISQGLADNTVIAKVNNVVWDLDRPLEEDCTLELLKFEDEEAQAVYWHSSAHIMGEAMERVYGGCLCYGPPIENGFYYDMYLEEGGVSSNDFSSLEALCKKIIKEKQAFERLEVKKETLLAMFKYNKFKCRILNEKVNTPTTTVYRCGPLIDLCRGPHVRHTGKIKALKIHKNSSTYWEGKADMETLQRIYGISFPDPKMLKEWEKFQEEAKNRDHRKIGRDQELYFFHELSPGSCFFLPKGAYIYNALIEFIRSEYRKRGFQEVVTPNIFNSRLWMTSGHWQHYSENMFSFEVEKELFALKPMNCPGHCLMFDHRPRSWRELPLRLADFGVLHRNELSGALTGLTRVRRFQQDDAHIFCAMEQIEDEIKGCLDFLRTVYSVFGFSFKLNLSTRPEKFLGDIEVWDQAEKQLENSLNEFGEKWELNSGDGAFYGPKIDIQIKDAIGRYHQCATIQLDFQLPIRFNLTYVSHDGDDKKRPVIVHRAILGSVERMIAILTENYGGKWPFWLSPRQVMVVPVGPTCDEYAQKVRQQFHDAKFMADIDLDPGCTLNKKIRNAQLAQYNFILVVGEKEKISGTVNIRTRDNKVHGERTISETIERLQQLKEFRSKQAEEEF
Put plainly: Binding affinity to human cytoplasmic ThrRS by coupled spectrophotometry.

Structures are written as SMILES. pKi: −log10 of the molar value. Values after ≈ are worked out from the molar mass of the structure shown.

On to `C[C@@H](N)[C@H](N)C(=O)NS(=O)(=O)/C=C/c1cccc(-c2cc(N)ncn2)c1`, for which the pKi in assay [1] and in assay [2] was below 4.30 throughout.

Consider `C[C@@H](O)[C@H](N)C(=O)NS(=O)(=O)OC[C@@H]1O[C@H](n2cnc3c(N)ncnc32)[C@@H](O)[C@H]1O`, for which the MIC in assay [3] was above 128 µg/mL; in assay [4], above 128 µg/mL; in assay [6] it was above 128 µg/mL; in [7], above 128 µg/mL; in assay [8], above 128 µg/mL; in assay [9] it was 64 µg/mL (≈ 143 µM). Besides, the pKi (in general, the negative decadic logarithm of the Ki, by convention in mol/L) in assay [1] was 7.88; in [5], 8.55; in assay [2] it was 8.01.

For `C[C@@H](O)[C@H](N)C(=O)NS(=O)(=O)c1cccc(-c2ccc3c(N)ncnc3c2)c1`, the MIC in assay [3] was above 128 µg/mL; in assay [4], 64 µg/mL (≈ 159 µM); in assay [6], above 128 µg/mL; in assay [7], 16 µg/mL (≈ 39.9 µM); in [8] it was above 128 µg/mL; in assay [9], 8 µg/mL (≈ 19.9 µM). Also, the results for the pKi in assay [1], in assay [5] and in assay [2] were 8.54, 9.05 and 8.66, respectively.

Turning to `C[C@@H](O)[C@H](N)C(=O)NS(=O)(=O)c1cccc(-c2ccc3c(N)nc(N)nc3c2)c1`, the MIC in assay [3] was above 128 µg/mL; in [4], 64 µg/mL (≈ 154 µM); in [6], above 128 µg/mL; in [7] it was 32 µg/mL (≈ 76.8 µM); in [8], above 128 µg/mL; in [9] it was 4 µg/mL (≈ 9.6 µM). Further, the negative-log Ki (pKi) is 7.97 in [1], 8.54 in [5] and 8.09 in assay [2].

As for `C[C@@H](O)[C@H](N)C(=O)NS(=O)(=O)c1cccc(-c2ccc3c(N)nc(Cl)nc3c2)c1`, the MIC was above 128 µg/mL in assay [3]; 16 µg/mL (≈ 36.7 µM) in assay [4]; 128 µg/mL (≈ 294 µM) in [6]; 8 µg/mL (≈ 18.4 µM) in [7]; above 128 µg/mL in assay [8]; 32 µg/mL (≈ 73.4 µM) in [9]. For the same compound, the pKi in assay [1] is 9.10; in [5], 9.52; in [2] it was 9.15.

`Cc1nc(N)c2ccc(-c3cccc(S(=O)(=O)NC(=O)[C@@H](N)[C@@H](C)O)c3)cc2n1`: the negative-log Ki (pKi) is 7.76 in assay [1], 7.91 in assay [5] and 8.03 in assay [2].

With `C[C@@H](O)[C@H](N)C(=O)NS(=O)(=O)c1cccc(-c2ccc3c(N)nc(Cl)cc3c2)c1`, the pKi was 7.70 in assay [1], 7.64 in assay [5] and 7.60 in assay [2].

On to `C[C@@H](O)[C@H](N)C(=O)NS(=O)(=O)c1cccc(-c2ccc3c(N)nccc3c2)c1`, for which the values for the negative logarithm of the Ki (pKi) in assay [1], in assay [5] and in assay [2] were 7.05, 7.05 and 6.94, respectively.

`C[C@@H](O)[C@H](N)C(=O)NS(=O)(=O)c1ccc2ccc(-c3cc(N)ncn3)cc2c1`: the MIC in assay [3] was above 128 µg/mL; in assay [4] it was 64 µg/mL (≈ 159 µM); in assay [6], above 128 µg/mL; in assay [7], 4 µg/mL (≈ 9.96 µM); in [8], above 128 µg/mL; in assay [9], 4 µg/mL (≈ 9.96 µM). Also, the results for the pKi in assay [1], in assay [5] and in [2] were 8.57, 9.15 and 8.70, respectively.

Turning to `C[C@@H](O)[C@H](N)C(=O)NS(=O)(=O)/C=C/c1cccc(-c2cc(N)ncn2)c1`, the MIC is above 128 µg/mL in assay [3]; 64 µg/mL (≈ 170 µM) in [4]; above 128 µg/mL in [6]; 8 µg/mL (≈ 21.2 µM) in [7]; above 128 µg/mL in [8]; 32 µg/mL (≈ 84.8 µM) in assay [9]. Besides, the pKi in assay [1] is 8.57; in assay [5] it was 8.96; in assay [2], 8.74.

With `C[C@@H](O)[C@H](N)C(=O)NS(=O)(=O)c1ccc2ccc(-c3ncnc4[nH]ccc34)cc2c1`, the MIC is above 128 µg/mL in assay [3]; 16 µg/mL (≈ 37.6 µM) in assay [4]; above 128 µg/mL in assay [6]; 16 µg/mL (≈ 37.6 µM) in assay [7]; above 128 µg/mL in assay [8]; 32 µg/mL (≈ 75.2 µM) in [9]. In addition, the pKi was 8.62 in assay [1], 9.22 in assay [5] and 8.74 in assay [2].

Take `C[C@@H](O)[C@H](N)C(=O)NS(=O)(=O)N1CCc2ccc(-c3ncnc4[nH]ccc34)cc2C1`: the pKi was 8.02 in assay [1], 8.40 in assay [5] and 8.24 in assay [2].

As to `C[C@@H](O)[C@H](N)C(=O)NS(=O)(=O)c1cccc(-c2ccc3c(c2)CNC3=O)c1`, the pKi in [1] is 8.11; in assay [5], 8.13; in assay [2], 8.41.

`C[C@@H](O)[C@H](N)C(=O)NS(=O)(=O)c1cccc(-c2ccc3[nH]nc(Cl)c3c2)c1`: the pKi in assay [1] was 7.28; in assay [5] it was 7.11; in assay [2], 7.41.

As to `C[C@@H](O)[C@H](N)C(=O)NS(=O)(=O)c1ccc(Oc2ccccc2)cc1`, the pKi in [1] was 4.44; in assay [5] it was 3.71; in assay [2], 4.48.

`Cc1n[nH]c2ccc(-c3cccc(S(=O)(=O)NC(=O)[C@@H](N)[C@@H](C)O)c3)cc12`: the pKi in [1] was 6.90; in assay [5], 6.84; in assay [2] it was 7.08.

In the case of `C[C@@H](O)[C@H](N)C(=O)NS(=O)(=O)c1cccc(-c2ccc3[nH]ncc3c2)c1`, the negative logarithm of the Ki (pKi) in [1] was 6.74; in [5] it was 6.79; in [2], 6.88; in assay [10], below 4.30.

Take `C[C@@H](O)[C@H](N)C(=O)NCc1cccc(-c2ccc3c(N)nc(Cl)nc3c2)c1`: the pKi is 6.48 in [1], 6.85 in [5] and 6.36 in assay [2].

On to `C[C@@H](O)[C@H](N)C(=O)NNc1cccc(-c2ccc3c(N)nc(Cl)nc3c2)c1`, for which the values for the negative-log Ki (pKi) in [1], in assay [5] and in [2] were 6.87, 7.47 and 7.15, respectively.

Regarding `C[C@@H](O)[C@H](N)CNS(=O)(=O)c1cccc(-c2ccc3c(N)nc(Cl)nc3c2)c1`, the pKi in assay [1], in [2] and in [10] was below 4.30 throughout.

Turning to `C[C@@H](O)[C@H](N)C(=O)N(C)S(=O)(=O)c1cccc(-c2ccc3c(c2)CNC3=O)c1`, the pKi in [1], in [2] and in assay [10] was below 4.30 throughout.

In the case of `CC[C@@H](O)[C@H](N)C(=O)NS(=O)(=O)/C=C/c1cccc(-c2cc(N)ncn2)c1`, the values for the pKi in assay [1], in assay [5] and in [2] were 8.37, 7.85 and 8.57, respectively.

Consider `CC(C)[C@@H](O)[C@H](N)C(=O)NS(=O)(=O)/C=C/c1cccc(-c2cc(N)ncn2)c1`, for which the pKi is 7.49 in [1], 6.23 in assay [5] and 7.65 in assay [2].

For the compound `C[C@@H](O)[C@H](O)C(=O)NS(=O)(=O)/C=C/c1cccc(-c2cc(N)ncn2)c1`, the pKi in [1], in assay [2] and in assay [10] was below 4.30 throughout.
